Active and inactive are the calls of the source.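 The calls were made as follows, unless noted: active = NADPH fluorescence slope more negative than the mean of all samples by about 3 SD, 99.7% confidence; inactive = the rest.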
Tests used:
[1] = inhibitors of TNFa-induced NFkB p65 translocation, primary screen, imaging, HUVEC, MLSMR starter and 10KST1 sets (AID 438;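 active = inhibition above 20% together with a positive visual image hit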;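 also: compound added about 3h40 before a 20 min TNFalpha stimulation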;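 as to inhibition: signal is the nuclear over cytoplasmic p65 intensity ratio per well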); settings: HUVEC TNFa-induced p65 nuclear translocation; cell count: measured here: nuclei count (cytotoxicity indicator), at 2.08 µM; inhibition: at 2 µM, stronger effect = higher value, 0% TNFa-plus-vehicle, 100% no-TNFa wells
[2] = reduction of polyQ htt aggregates in cells – imaging, exon1htt(103Q)mCFP cells, high-content imaging, primary screen (AID 483;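 active = visual image review flags a hit and inhibition of aggregation exceeds 20%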;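 also: compound exposure lasted 3 days before fixation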;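 as to nuclei count: percent of the per-plate median nuclei count of sample wells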); settings: exon1htt(103Q)mCFP cell line, aggregate imaging, at 2 µM; inhibition of aggregation: stronger effect = higher value; nuclei count: measured here: cell count, toxicity
[3] = endothelial E-selectin expression blockers – imaging, HUVEC, immunofluorescence, MLSMR starter and 10KST1 sets, primary screen (AID 487;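 active = visually confirmed hit in the image check and inhibition above 20%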;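 as to inhibition: signal is fraction of cell area covered by stained E-selectin grains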;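 as to nuclei count: 100% = median nuclei count of all wells on the same plate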); settings: HUVEC TNFalpha-induced E-selectin immunofluorescence imaging, at 2 µM; inhibition: stronger effect = higher value; nuclei count: measured here: cell number, toxicity
[4] = biological target: Voltage-gated potassium channel subunit beta-2 (Rattus norvegicus) (UniProt P62483); experiment: inhibitors of rat Kvbeta2 reductase activity – biochemical, NADPH fluorescence, primary screen (AID 622;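 active = fluorescence slope higher than the sample average by over 3 SD, cut at about -0.22 in these data, passing the limit was not always enough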;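 also: slope of raw intensity against log time taken from 70 to 1610 s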); settings: recombinant KvBeta, 4-cyanobenzaldehyde reduction, at 10 µM, stronger effect = higher value
[5] = biological target: Voltage-gated potassium channel subunit beta-2 (Rattus norvegicus) (UniProt P62483); experiment: enhancers of rat Kvbeta2 NADPH turnover – biochemical, NADPH fluorescence, primary screen (AID 623); settings: Recombinant KvBeta, NADPH fluorescence decrease slope, 10 min; at 10 µM; stronger effect = lower value;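 also: fluorescence intensity change per second fitted from 20 to 320 s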
[6] = biological target: Alpha-2C adrenergic receptor (Homo sapiens) (UniProt P18825); experiment: compounds altering alpha2C-coupled GIRK flux – cell-based, HEK293 alpha2C/GIRK1/2, thallium flux, primary screen (AID 624;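 active = fluorescence slope after compound addition differing from the mean of all screened samples at 99.7% confidence, in either direction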;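 also: slope of fluorescence ratio to pre-addition baseline per second over 15 to 24 s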); settings: thallium flux BTC fluorescence, at 10 µM, actives lie on both sides
[7] = inhibitors of larval lipid processing in zebrafish, primary screen, whole organism, PED6 fluorescence, gall bladder and intestine (AID 686;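 active = a full or partial loss of lipid-probe fluorescence in the fish gall bladder, intestine or both, judged by eye; inactive = no fluorescence loss, or compound toxic to the fish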;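 also: larvae 5 to 7 days old with five fish per well; signal comes from phospholipase A2 cleavage of quenched PED6 carried via bile; overnight exposure to compound and PED6 before scoring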); settings: Zebrafish larvae PED6 lipid processing, fluorescence scoring; screened at 20 µM (by protocol)
In short: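 Also added: quenched phospholipase substrate PED6, 100 nM final, ingested by larvae; System: zebrafish larvae, 5-7 d; Quantity: 5 larvae per well; Compound: 20 µM single dose; Schedule: overnight compound and PED6 incubation; Read-out: visual per-well fluorescence inhibition score; Measured by: By-eye fluorescence microscopy; Medium: E3.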

[8] = blockers of RIG-like receptor reporter activation – cell-based, Sendai virus stimulus, luciferase, 10K MLSCN set, TLR/RLR signaling modifier project, primary screen (AID 602276;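 active = inhibition at or above 50% at 10 µM; inactive = inhibition below 50%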;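 also: firefly luciferase from ISG56 promoter only with Renilla not read in this screen; 0% = Sendai virus plus DMSO and 100% = medium plus DMSO without virus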); settings: HEK293 RL24 IRF3 luciferase reporter, at 10 µM, stronger effect = higher value
[9] = TLR3 IRF3 reporter activation blockers – cell-based, poly I:C stimulus, luciferase, 10K MLSCN set, primary screen (AID 602277;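 active = inhibition of the reporter signal at or above 50%; inactive = inhibition below 50%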); settings: HEK293-TLR3 RL24 IRF3 luciferase reporter, at 10 µM, stronger effect = higher value

Sequence of Alpha-2C adrenergic receptor (Homo sapiens) (P18825 whole entry, looked up): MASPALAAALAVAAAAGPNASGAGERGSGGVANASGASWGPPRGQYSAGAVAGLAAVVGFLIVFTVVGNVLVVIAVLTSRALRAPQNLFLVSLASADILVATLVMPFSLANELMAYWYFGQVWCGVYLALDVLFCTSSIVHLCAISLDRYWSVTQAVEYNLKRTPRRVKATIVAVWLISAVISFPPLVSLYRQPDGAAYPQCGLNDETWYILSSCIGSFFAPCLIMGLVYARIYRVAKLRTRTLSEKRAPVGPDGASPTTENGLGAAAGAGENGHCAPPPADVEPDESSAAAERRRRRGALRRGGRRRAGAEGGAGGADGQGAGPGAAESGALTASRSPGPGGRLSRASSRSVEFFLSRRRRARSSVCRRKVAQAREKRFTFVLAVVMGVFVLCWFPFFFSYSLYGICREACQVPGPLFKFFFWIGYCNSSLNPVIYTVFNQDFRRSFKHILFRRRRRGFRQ
Sequence of Voltage-gated potassium channel subunit beta-2 (Rattus norvegicus) (P62483 whole entry, looked up): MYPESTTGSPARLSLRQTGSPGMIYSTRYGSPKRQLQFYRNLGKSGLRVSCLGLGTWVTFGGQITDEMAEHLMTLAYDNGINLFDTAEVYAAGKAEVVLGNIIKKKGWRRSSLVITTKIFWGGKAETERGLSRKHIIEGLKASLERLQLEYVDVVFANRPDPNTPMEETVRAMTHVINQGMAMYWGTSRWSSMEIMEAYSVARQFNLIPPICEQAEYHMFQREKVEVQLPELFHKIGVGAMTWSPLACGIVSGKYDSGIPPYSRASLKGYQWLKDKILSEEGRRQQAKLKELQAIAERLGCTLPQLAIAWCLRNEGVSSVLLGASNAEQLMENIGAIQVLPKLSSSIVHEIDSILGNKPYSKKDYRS

Compound: O=C(NCCCN1CCN(c2cccc(Cl)c2)CC1)c1ccc(N2CCCC2=O)cc1
- cell count [1]: 763
- inhibition [1]: -10% (inactive)
- inhibition of aggregation [2]: 11.5% (inactive)
- nuclei count [2]: 97.9%
- inhibition [3]: 46.9% (inactive)
- nuclei count [3]: 105%
- fluorescence slope [4]: -0.479 (inactive)
- NADPH fluorescence slope [5]: -5.9e-05 (inactive)
- slope [6]: 0.00509 (inactive)
- outcome [7]: inactive
- inhibition [8]: 10.3% (inactive)
- inhibition [9]: 0.162% (inactive)

Compound: CSc1ccc(-c2cc(=O)c3ccccc3o2)cc1
- cell count [1]: 620
- inhibition [1]: -10.5% (inactive)
- inhibition of aggregation [2]: -54.9% (inactive)
- nuclei count [2]: 8.7%
- inhibition [3]: -108% (inactive)
- nuclei count [3]: 139%
- fluorescence slope [4]: -0.00698 (active)
- NADPH fluorescence slope [5]: 1.2e-05 (inactive)
- slope [6]: 0.00442 (inactive)
- outcome [7]: inactive
- inhibition [8]: -21% (inactive)
- inhibition [9]: -41.6% (inactive)

Compound: O=C(O)c1ccc(NC(=O)c2cccs2)cc1
- cell count [1]: 464
- inhibition [1]: 1.2% (inactive)
- inhibition of aggregation [2]: 6.1% (inactive)
- nuclei count [2]: 89.3%
- inhibition [3]: -75.3% (inactive)
- nuclei count [3]: 117%
- fluorescence slope [4]: -0.362 (inactive)
- NADPH fluorescence slope [5]: -2.7e-05 (inactive)
- slope [6]: 0.00441 (inactive)
- outcome [7]: inactive
- inhibition [8]: 9.12% (inactive)
- inhibition [9]: 13.8% (inactive)

Compound: c1cnc(NCCNc2ncccn2)nc1
- cell count [1]: 709
- inhibition [1]: -5% (inactive)
- inhibition of aggregation [2]: 11.9% (inactive)
- nuclei count [2]: 132%
- inhibition [3]: -57.1% (inactive)
- nuclei count [3]: 124%
- fluorescence slope [4]: -0.346 (inactive)
- NADPH fluorescence slope [5]: -4.1e-05 (inactive)
- slope [6]: 0.00555 (inactive)
- outcome [7]: inactive
- inhibition [8]: 5.48% (inactive)
- inhibition [9]: 2.33% (inactive)

Compound: Cc1ccc2c(C(=O)CN3CCSCC3)c(C)[nH]c2c1
- cell count [1]: 634
- inhibition [1]: 4.8% (inactive)
- inhibition of aggregation [2]: -7.9% (inactive)
- nuclei count [2]: 106%
- inhibition [3]: 2.2% (inactive)
- nuclei count [3]: 104%
- fluorescence slope [4]: -0.386 (inactive)
- NADPH fluorescence slope [5]: -8.2e-05 (inactive)
- slope [6]: 0.00551 (inactive)
- outcome [7]: inactive
- inhibition [8]: -12.6% (inactive)
- inhibition [9]: -12.9% (inactive)

Compound: Cc1cc(NC(=O)CSc2nc3c(c(-c4cccnc4)c2C#N)CCC3)no1
- cell count [1]: 595
- inhibition [1]: -2.9% (inactive)
- inhibition of aggregation [2]: 0.1% (inactive)
- nuclei count [2]: 96.3%
- inhibition [3]: 15.2% (inactive)
- nuclei count [3]: 88.6%
- fluorescence slope [4]: -0.337 (inactive)
- NADPH fluorescence slope [5]: -6.5e-05 (inactive)
- slope [6]: 0.00719 (inactive)
- outcome [7]: inactive
- inhibition [8]: 0.978% (inactive)
- inhibition [9]: -3.11% (inactive)

Compound: Cc1cc(NC(=O)CSc2nc(C3CCCCC3)nc3ccccc23)no1
- cell count [1]: 725
- inhibition [1]: -4.4% (inactive)
- inhibition of aggregation [2]: -20.3% (inactive)
- nuclei count [2]: 110%
- inhibition [3]: -10.7% (inactive)
- nuclei count [3]: 106%
- fluorescence slope [4]: -0.378 (inactive)
- NADPH fluorescence slope [5]: -5.4e-05 (inactive)
- slope [6]: 0.00411 (inactive)
- outcome [7]: inactive
- inhibition [8]: 12.9% (inactive)
- inhibition [9]: 15.3% (inactive)

Compound: COc1ccccc1N1CCN(C(=O)c2cc(-c3ccc(Cl)c(Cl)c3)on2)CC1
- cell count [1]: 430
- inhibition [1]: 5.1% (inactive)
- inhibition of aggregation [2]: -5.8% (inactive)
- nuclei count [2]: 97.3%
- inhibition [3]: -17.9% (inactive)
- nuclei count [3]: 102%
- fluorescence slope [4]: -0.407 (inactive)
- NADPH fluorescence slope [5]: -7.4e-05 (inactive)
- slope [6]: 0.00441 (inactive)
- outcome [7]: inactive
- inhibition [8]: 1.29% (inactive)
- inhibition [9]: -2.55% (inactive)

Compound: COC(=O)Nc1ccc(S(=O)(=O)N2CCCCCC2)cc1
- cell count [1]: 336
- inhibition [1]: -2.5% (inactive)
- inhibition of aggregation [2]: 1.8% (inactive)
- nuclei count [2]: 100%
- inhibition [3]: -61.6% (inactive)
- nuclei count [3]: 127%
- fluorescence slope [4]: -0.354 (inactive)
- NADPH fluorescence slope [5]: 1.2e-05 (inactive)
- slope [6]: 0.0065 (inactive)
- outcome [7]: inactive
- inhibition [8]: 17.1% (inactive)
- inhibition [9]: 19.7% (inactive)

Compound: Cc1ccc(C(O)c2nc3ccccc3n2C(C)C)cc1 (configuration not stated)
- cell count [1]: 304
- inhibition [1]: -3.7% (inactive)
- inhibition of aggregation [2]: 11% (inactive)
- nuclei count [2]: 91.7%
- inhibition [3]: 28.8% (inactive)
- nuclei count [3]: 86.7%
- fluorescence slope [4]: -0.418 (inactive)
- NADPH fluorescence slope [5]: -1.7e-05 (inactive)
- slope [6]: 0.00388 (inactive)
- outcome [7]: inactive
- inhibition [8]: 20% (inactive)
- inhibition [9]: 11.8% (inactive)

Compound: O=C(CN1CCN(Cc2ccc3c(c2)OCO3)CC1)N1CCc2[nH]c3ccc(F)cc3c2C1
- cell count [1]: 687
- inhibition [1]: 13.9% (inactive)
- inhibition of aggregation [2]: 6.4% (inactive)
- nuclei count [2]: 96.6%
- inhibition [3]: 34.4% (inactive)
- nuclei count [3]: 101%
- fluorescence slope [4]: -0.409 (inactive)
- NADPH fluorescence slope [5]: -6.8e-05 (inactive)
- slope [6]: 0.00435 (inactive)
- outcome [7]: inactive
- inhibition [8]: 12% (inactive)
- inhibition [9]: 4.08% (inactive)
